The sample as a whole holds a higher share of hits than the screen did.
WNV protease inh = inhibitors of West Nile virus NS2B-NS3 protease | hit rate 0.18% among 65,000 | AID 577 | z-score (no concentration beside the values) | P06935 | WNV NS2B-NS3 protease, fluorogenic substrate Ex360/Em465; active compounds read low; in the data active = z-score below about -3
hDAT+cocaine = modulates human dopamine transporter uptake under cocaine; AID 449768; B-score at 10 µM; hit rate 1.3% among 110,000; Q01959; LLC-PK1 hDAT cells, [14C]-dopamine uptake with cocaine IC80; actives deviate in either direction;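 active = Z score or B-score, a plate-position-corrected score, falls beyond the plate's 99.7% confidence bounds, in either direction; inactive = both scores lie inside the 99.7% bounds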
AP ELISA ortho = alternative pathway complement inhibition, orthogonal assay | Human serum alternative complement pathway, LPS-coated ELISA, C3 deposition; tested in compound mixtures | inhibition, % at 5 µM | hit rate 0.08% among 62,000;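 active = inhibition above 30% in each of the two pooled mixtures holding the compound, so the lower value exceeds 30%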
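Assay system: human serum alternative complement pathway, C3 deposition on LPS-coated wells; Dosing: 5 µM per compound in ten-compound mixtures; Detection: Anti-C3 ELISA, OD 450 nm; Buffer or medium: Mg2+-EGTA GVB++ buffer containing human serum at 1:15 dilution; Timing: 1 h at 37 °C; Replication: two different pools per compound.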
D1 allo mod = D1 dopamine receptor (human) allosteric modulation | P21728 | HEK293 D1, CRE-luciferase, dopamine EC30 potentiation; actives deviate in either direction | B-score at 10 µM | hit rate 5.9% among 58,000 | AID 641;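 active = luminescence count or its row- and column-corrected plate score outside the 99.7% band of the plate's sample wells, on either side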
Target sequence (P21728 whole entry, looked up): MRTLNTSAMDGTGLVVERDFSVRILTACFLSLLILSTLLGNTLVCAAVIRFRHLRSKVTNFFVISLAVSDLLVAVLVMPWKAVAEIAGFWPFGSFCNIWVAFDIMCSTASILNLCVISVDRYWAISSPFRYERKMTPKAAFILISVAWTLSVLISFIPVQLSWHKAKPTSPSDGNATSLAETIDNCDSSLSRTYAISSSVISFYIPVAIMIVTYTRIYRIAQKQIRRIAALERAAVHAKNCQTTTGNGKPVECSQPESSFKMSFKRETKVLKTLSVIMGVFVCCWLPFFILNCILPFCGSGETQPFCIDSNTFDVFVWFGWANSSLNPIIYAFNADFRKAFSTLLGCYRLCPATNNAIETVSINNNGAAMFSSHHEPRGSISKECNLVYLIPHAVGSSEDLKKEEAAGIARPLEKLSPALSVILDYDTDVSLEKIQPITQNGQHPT
D1 PAM confirm = confirmation of human D1 dopamine receptor allosteric modulators. luminescence at 10 µM. shares compounds with D1 allo mod. HEK293 D1 CRE-luciferase, dopamine EC30 potentiation; active compounds read high. hit rate 88% among 2,200;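 active = luminescence in either of two replicates above the same-plate mean plus 3 SD of the low-dose dopamine control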
D1 no dopamine = D1 (human) signaling in absence of dopamine; shares compounds with D1 allo mod; HEK293 D1 CRE-luciferase, luminescence, no dopamine; active compounds read high; luminescence at 10 µM; hit rate 0.8% among 1,900; AID 646; in the data active = luminescence above about 3900
Isoprot counter = alters isoproterenol CRE-luciferase response in HEK293 cells; shares compounds with D1 allo mod; HEK293 D1 CRE-luciferase, isoproterenol EC30 counter-screen; active compounds read high; luminescence at 10 µM; hit rate 63% among 2,200; AID 647;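 active = luminescence in either replicate above plate mean of wells with a partly effective reference agonist dose plus 3 SD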;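 note: isoproterenol raises cAMP through native beta-adrenoceptor Gs so signal bypasses D1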
Large screens that a line does not name were inactive (follow-up assays come after a bar, where shown).

CCC(C)Nc1nc(OC)nc(N(C)C#N)n1 (stereo unspecified)	D1 allo mod 6.9 (no result: AP ELISA ortho) | D1 PAM confirm 12160 | D1 no dopamine inactive | Isoprot counter inactive
COc1ccc(-c2nc(CS(=O)CC(=O)NC3CCCc4ccccc43)c(C)o2)cc1OC (stereo unspecified)	D1 allo mod 4.4 | D1 PAM confirm 9276 | Isoprot counter 3192
CCC(C)NC(=O)COc1ccc(S(=O)(=O)N2CCOCC2)cc1 (stereo unspecified)	none (no result: D1 allo mod)
Cc1ccc(NC2=NCC(=O)N2Cc2ccc3c(c2)OCO3)cc1	none (no result: D1 allo mod)
Fc1cccc(Nc2cc(-n3cccn3)ncn2)c1	D1 allo mod 8.5 | D1 PAM confirm 8308 | D1 no dopamine inactive | Isoprot counter 3628
CCc1c(C2(O)CCCCC2)[nH]c2ccc(C#N)cc12	none (no result: WNV protease inh, AP ELISA ortho, D1 allo mod)
CCc1nc2ccccc2n1Cc1ccc(OC)c(OC)c1	D1 allo mod 6.2 | D1 PAM confirm 18880 | D1 no dopamine inactive | Isoprot counter 5464
COc1ccc(-c2c3c(=O)n(C)c(=O)n(C)c3cn2-c2cc(OC)ccc2OC)cc1	D1 allo mod 6 | D1 PAM confirm 8244 | D1 no dopamine inactive | Isoprot counter 3484
COc1cc2c(cc1OC)C(C)N(C(=O)c1cc3ccccc3o1)CC2 (stereo unspecified)	D1 allo mod 15 | D1 PAM confirm 16968 | D1 no dopamine inactive | Isoprot counter 11008
C=CCOc1ccc(/C(CC)=N/O)c(OC)c1	D1 allo mod 3.4 | D1 PAM confirm 8264 | D1 no dopamine inactive | Isoprot counter inactive
COC(=O)c1ccc(COc2ncnc3c(Cl)cc(Cl)cc23)o1	none
CCCCc1nnc(NC(=O)C(C)Sc2nc(C)cc(=O)[nH]2)s1 (stereo unspecified)	none (no result: WNV protease inh, AP ELISA ortho, D1 allo mod)
O=C(NCc1ccco1)c1nn(-c2ccccc2)c(=O)c2ccccc12	D1 allo mod 5.2 | D1 PAM confirm 15012 | D1 no dopamine inactive | Isoprot counter inactive
N#Cc1c(-c2ccccc2)cc(-c2ccco2)c(C#N)c1N	D1 allo mod 2.9 (no result: hDAT+cocaine) | D1 PAM confirm 6724 | Isoprot counter inactive
COc1ccc(-c2nc(CSCC(=O)N3CCN(c4cccc(C)c4)C(C)C3)c(C)o2)cc1OC (stereo unspecified)	D1 allo mod 12 (no result: hDAT+cocaine) | D1 PAM confirm 12288 | Isoprot counter 3596
O=S(=O)(Nc1nc2ccccc2nc1NCc1ccco1)c1cccs1	D1 allo mod 8.4 | D1 PAM confirm 15532 | D1 no dopamine inactive | Isoprot counter 3728
CCOc1ccc(-c2nc(CSCC(=O)N3CCN(C(=O)c4ccco4)CC3)c(C)o2)cc1	D1 allo mod 3.6 | D1 PAM confirm inactive | D1 no dopamine inactive | Isoprot counter 3468
COC(C[C@H]1O[C@H]1[C@@H](O)[C@H](C)OCc1ccccc1)OC	none (no result: WNV protease inh, AP ELISA ortho, D1 allo mod)
O=C(Nc1ccc(Cl)cc1C(=O)NCc1cccnc1)c1ccco1	D1 allo mod 10 | D1 PAM confirm 16768 | D1 no dopamine inactive | Isoprot counter 2916
CCc1nc2scc(-c3ccccc3)c2c(=O)n1N	D1 allo mod 6.6 | D1 PAM confirm 14056 | D1 no dopamine inactive | Isoprot counter 3780
COC(=O)c1ccccc1NC(=O)CN1CCC(n2nnc3cc(F)ccc32)CC1	none (no result: D1 allo mod)
Nc1c(C(=O)c2ccc(F)cc2)oc2ccccc12	D1 allo mod 11 (no result: AP ELISA ortho) | D1 PAM confirm 24288 | D1 no dopamine inactive | Isoprot counter 3684
COc1ccc(C2c3c(oc4c(C)cc(C)cc4c3=O)C(=O)N2Cc2cccnc2)cc1OC (stereo unspecified)	none (no result: hDAT+cocaine)
COc1ccccc1/C=N/N(C(C)=O)c1nc(-c2ccc(F)cc2)cs1	none (no result: WNV protease inh, AP ELISA ortho, D1 allo mod)
C=C(C)Cn1c(NCCOC)nc2c1c(=O)[nH]c(=O)n2C	none
CCCCC1=CC2=C(c3ccco3)C(=O)C(C)(OC(=O)c3ccc(OC)cc3)C(=O)C2=CN1c1ccccc1 (stereo unspecified)	none (no result: WNV protease inh, AP ELISA ortho, D1 allo mod)
COc1cc2c(cc1OC)C1=C(C#N)CN(C3CCCCC3)CN1CC2	D1 allo mod 4.2 | D1 PAM confirm 14420 | D1 no dopamine inactive | Isoprot counter 7184
NC(N)=NCCC[C@H](NC(=O)OCc1ccccc1)C(=O)O	none (no result: WNV protease inh, AP ELISA ortho, D1 allo mod)
O=C(CN1C(=O)NC2(CCCc3ccccc32)C1=O)N1CCN(C(=O)c2ccco2)CC1 (stereo unspecified)	none
Cc1ccc(N=C2CCCN2Cc2ccccc2)c(C#N)c1	none (no result: WNV protease inh, AP ELISA ortho, D1 allo mod)
CC#CCCCC(=O)Nc1ccccc1C(=O)O	none
COc1cccc(-c2nc(NC(C)C)c3ccccc3n2)c1O	none (no result: AP ELISA ortho, D1 allo mod)
O=C(CCSc1nc2ccccc2o1)N1CCOCC1	D1 allo mod 3.6 | D1 PAM confirm 7988 | D1 no dopamine inactive | Isoprot counter inactive
O=C(NCc1ccccn1)C1C2C=CC(C2)C1C(=O)Nc1ccc(F)cc1 (stereo unspecified)	none (no result: WNV protease inh, AP ELISA ortho, D1 allo mod)
CN(C)CCN1CCc2ccccc21	none (no result: WNV protease inh, AP ELISA ortho, D1 allo mod)
Cn1c(SCC(=O)NC2CCCC2)nc2cccnc21	none
CCCc1nnc(SCC(=O)N2CCCCC2)n1CCCOC	none (no result: WNV protease inh, AP ELISA ortho, D1 allo mod)
O=C(c1cccc(F)c1)N1CCN(Cc2ccco2)CC1	D1 allo mod 3.9 | D1 PAM confirm inactive | D1 no dopamine inactive | Isoprot counter inactive
CCOC(=O)C1CCN(C(=O)CSCc2nc(-c3ccc(OCC)cc3)oc2C)CC1	D1 allo mod 5.7 | D1 PAM confirm 12112 | D1 no dopamine inactive | Isoprot counter 4784
COC(=O)C(OC(=O)c1ccc(OC)cc1)C(=O)OC	none (no result: WNV protease inh, AP ELISA ortho, D1 allo mod)
c1ccc2c(c1)nc(NCC1CCCO1)c1nnnn12 (stereo unspecified)	D1 allo mod 2.9 | D1 PAM confirm 9992 | D1 no dopamine inactive | Isoprot counter inactive
N#Cc1nc(Cc2ccccc2)oc1NCc1ccccc1Cl	D1 allo mod 12 (no result: hDAT+cocaine) | D1 PAM confirm 11100 | D1 no dopamine inactive | Isoprot counter 4116
CCc1n[nH]c2c1/C(=N\O)CC(c1ccccc1)C2 (stereo unspecified)	D1 allo mod 4.3 | D1 PAM confirm 7364 | D1 no dopamine inactive | Isoprot counter inactive
COC(=O)c1ccc2c(=O)n(CCC3=CCCCC3)c(SCC(=O)N3CCCC3)nc2c1	none (no result: hDAT+cocaine)
COc1ccc(NC(=O)CN2C(=O)C(C)Oc3ccccc32)cc1 (stereo unspecified)	none
CC(=O)CSc1nnc(-c2ccncc2)n1C	none (no result: WNV protease inh, AP ELISA ortho, D1 allo mod)
CC(C)(C)Sc1nc(O)cc(=O)[nH]1	AP ELISA ortho 34, D1 allo mod 2.1 | D1 PAM confirm inactive | D1 no dopamine inactive | Isoprot counter inactive
O=C(CN1CCC(n2nnc3cc(F)ccc32)CC1)NC1CC1	none (no result: hDAT+cocaine)
COc1ccc(CCN2CC(C#N)=C3c4cc(OC)c(OC)cc4CCN3C2)cc1OC	hDAT+cocaine 3.4, D1 allo mod 5 | D1 PAM confirm 14004 | D1 no dopamine inactive | Isoprot counter 5556
CCOc1ccc2[nH]c(=O)c(CN(Cc3nnnn3Cc3ccco3)C3CCCCC3)cc2c1	none (no result: D1 allo mod)
CCCCNC(=O)c1onc(CSc2cccc(C)c2)c1C(=O)O	none (no result: WNV protease inh, AP ELISA ortho, D1 allo mod)
C#CCSc1nnc(-c2ccc(OC)cc2)o1	none (no result: WNV protease inh, AP ELISA ortho, D1 allo mod)

Compound activity as filed in PubChem BioAssay.
